Assay results from ChEMBL document CHEMBL4251737, “Imidazo[2,1-b]benzothiazol Derivatives as Potential Allosteric Inhibitors of the Glucocorticoid Receptor” (ACS Med Chem Lett, 2018).
Values joined by “and” are separate entries in the source; they are usually repeats but may differ in a detail not shown here. Equal values may be shown once. Active and inactive are the calls of the source. The rule behind the calls is not given here.

Assays:
[1] = target: T1, Glucocorticoid receptor (Homo sapiens) (UniProt P04150); test: Transactivation of GCR (unknown origin) expressed in human fibrosarcoma cells at 0.1 uM after 6 hrs by luciferase reporter gene assay; type: cell-based
T1 sequence (whole entry): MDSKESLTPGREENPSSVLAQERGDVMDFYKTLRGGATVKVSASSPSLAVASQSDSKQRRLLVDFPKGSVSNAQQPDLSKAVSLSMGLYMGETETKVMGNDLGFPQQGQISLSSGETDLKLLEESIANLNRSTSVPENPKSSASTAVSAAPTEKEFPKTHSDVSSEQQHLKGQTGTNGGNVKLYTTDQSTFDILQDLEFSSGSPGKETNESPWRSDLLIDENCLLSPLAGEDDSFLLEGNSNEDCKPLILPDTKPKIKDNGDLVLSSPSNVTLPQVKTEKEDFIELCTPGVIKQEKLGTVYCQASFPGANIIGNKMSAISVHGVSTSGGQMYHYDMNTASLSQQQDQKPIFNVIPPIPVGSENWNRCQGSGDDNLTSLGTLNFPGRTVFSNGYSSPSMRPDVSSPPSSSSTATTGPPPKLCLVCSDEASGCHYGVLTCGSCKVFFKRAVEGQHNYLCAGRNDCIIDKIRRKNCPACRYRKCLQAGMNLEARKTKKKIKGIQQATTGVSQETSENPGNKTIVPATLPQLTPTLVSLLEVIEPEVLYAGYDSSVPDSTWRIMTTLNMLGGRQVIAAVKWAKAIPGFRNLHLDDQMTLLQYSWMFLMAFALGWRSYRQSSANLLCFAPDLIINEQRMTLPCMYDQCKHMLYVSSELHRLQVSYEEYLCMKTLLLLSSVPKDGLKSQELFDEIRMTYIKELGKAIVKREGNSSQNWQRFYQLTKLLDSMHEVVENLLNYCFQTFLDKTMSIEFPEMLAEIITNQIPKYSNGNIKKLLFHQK
Summary of the method: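 GCR luciferase reporter run with single compound at 0.1 µM to probe agonism; reference agonist DEX at 1 µM.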

[2] = target: T1, Glucocorticoid receptor (Homo sapiens); test: Transrepression of GCR (unknown origin) expressed in human fibrosarcoma cells assessed as inhibition of DEX-induced GCR activation at 0.1 uM after 6 hrs by luciferase reporter gene assay relative to DEX; values are per cent of control
[3] = tested on: HeLa; test: Cytotoxicity against human HeLa cells after 72 hrs by MTT assay; type: cell-based
Summary of the method: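 HeLa cells exposed 72 h in complete medium to 0.4, 2, 10, 50 and 250 µM; viability read by MTT. Means ± SE of 3 independent experiments run in triplicate.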

[4] = tested on: HeLa; test: Down regulation of GCRalpha expression in human HeLa cells at 0.4 uM after 24 hrs by Taqman-based real-time PCR analysis relative to control; type: functional
Summary of the method: (§1)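 GCR transcripts quantified in HeLa cells after 24 h treatment at 0.4 and 2 µM. Means ± SD of 3 independent experiments; compared by one-way ANOVA.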

[5] = tested on: HeLa; test: Down regulation of GCRalpha expression in human HeLa cells at 2 uM after 24 hrs by Taqman-based real-time PCR analysis relative to control; type: functional, cell-based; summary of the method: as §1
[6] = target: T1, Glucocorticoid receptor (Homo sapiens); test: Transrepression of GCR in human HeLa cells assessed as down regulation of GILZ mRNA expression at 0.4 uM after 24 hrs by Taqman-based real-time PCR analysis; type: cell-based
Summary of the method: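 GILZ expression measured in HeLa cells after 24 h treatment at 0.4 and 2 µM, relative to untreated cells.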

[7] = target: T1, Glucocorticoid receptor (Homo sapiens); test: Transrepression of GCR (unknown origin) expressed in human fibrosarcoma cells assessed as suppression of TNF-induced NFkappaB activity at 1 uM pretreated for 2 hrs followed by TNF addition after 4 hrs by luciferase reporter gene assay relative to control; type: cell-based
Summary of the method: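 Cells pretreated 2 h with compound alone, then TNF added and combination treatment continued 4 h; NF-kB luciferase reporter activity measured.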

[8] = target: T1, Glucocorticoid receptor (Homo sapiens); test: Transrepression of GCR in human HeLa cells assessed as suppression of DEX-induced GILZ mRNA expression at 0.4 to 2 uM after 24 hrs by Taqman-based real-time PCR analysis; type: cell-based
Summary of the method: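 HeLa cells treated 24 h with DEX alone (0.1 µM) or DEX plus compound; GILZ transcription measured. RU486 plus DEX served as competitive-antagonist control.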

[9] = Solubility of the compound in water; type: physicochemical; settings: buffer

Row | Activity [1] | residual activity [2] | Activity [6] | Compound | EC50 [3] | other results
1 | – | – | Active | O=C(O)c1ccc(-c2cn3c4c(sc3n2)CCCC4)cc1 | 170 µM | Activity [4]: 50%; Activity [5]: inactive
2 | inactive | 18% | Active | N#Cc1ccc(-c2cn3c4c(sc3n2)CCCC4)cc1 | 1.7 µM | Activity [7]: 76%; Activity [8]: inactive
3 | – | – | Active | COC(=O)c1ccc(-c2cn3c4c(sc3n2)CCCC4)cc1 | 7.7 µM | Activity [4]: Active; Activity [5]: inactive
4 | inactive | – | Active | NCc1ccc(-c2cn3c(n2)sc2ccccc23)cc1 [listing 2 of 2 here] | – | Activity [8]: inactive
5 | inactive | 34% | – | OCc1ccc(-c2cn3c(n2)sc2ccccc23)cc1 | – | –
6 | – | – | Active | N#Cc1ccc(-c2cn3c4c(sc3n2)C(=O)CCC4)cc1 | 16 µM | Activity [4]: Active; Activity [5]: inactive
7 | inactive | 23% and 35% | – | Cl.NCc1ccc(-c2cn3c4c(sc3n2)CCCC4)cc1 | – | solubility [9]: Soluble
8 | inactive | 25% | – | CCn1c2ccccc2n2cc(-c3ccc(C#N)cc3)nc12 | – | –

Continued, compound first:

Row | Compound | Activity [1] | residual activity [2] | Activity [6] | EC50 [3] | other results
9 | Brc1ccc(-c2cn3c(n2)sc2ccccc23)cc1 | inactive | 20% | – | – | –
10 | NCc1ccc(-c2cn3c(n2)sc2ccccc23)cc1 [listing 1 of 2 here] | – | – | – | 3.6 µM | –
11 | Nc1ccc(-c2cn3c(n2)sc2ccccc23)cc1 | inactive | 23% | – | – | –
12 | Cl.NCc1ccc(-c2cn3c(n2)sc2ccccc23)cc1 | – | – | – | – | solubility [9]: Soluble
13 | Cc1ccc(-c2cn3c(n2)sc2ccccc23)cc1 | inactive | 30% | – | – | –
